Tested on: MS2 coat protein
Test: apparent Kd, MS2 coat protein; higher = weaker binding; RNA-MaP array; FMN 200 µM where present
Summary of the method: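 Stalled E. coli RNA polymerase transcribed the designs on Illumina sequencing-chip clusters. SNAP-549-labelled MS2 coat protein was titrated from 0.7 or 1.5 nM, doubling to 3 µM, without and then with constant ligand, in 100 mM Tris-HCl pH 7.5, 80 mM KCl, 4 mM MgCl2, BSA, DTT, yeast tRNA and Tween-20. Per-cluster binding curves were fitted to green signal normalised to red-channel RNA signal and control-cluster median Fmax. The apparent Kd is the median of the filtered fits.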

[1] = designed as: ON switch for flavin mononucleotide, no ligand
[2] = ligand present: flavin mononucleotide, designed as: ON switch for flavin mononucleotide
[3] = designed as: OFF switch for flavin mononucleotide, no ligand
[4] = ligand present: flavin mononucleotide, designed as: OFF switch for flavin mononucleotide

Row | Sequence | apparent Kd [1] [nM] | apparent Kd [2] [nM] | apparent Kd [3] [nM] | apparent Kd [4] [nM]
1 | GGUCGUCACAUAUACAUGAGGAUCACCCAUGUCAAAAGACAUGAGGAUAUGGAUCCUAAUUGGAUCCAGAAGGCAUGGACGACC | 986 | 47.3 |  | 
2 | UGUCGGAGCAGAGGAUAUAUACAUGAGGAUCACCCAUGUAAAGAUCAAAGCUGGAAACAGCAAGUAUAGAAGGCUGCUCCGACA |  |  | 120 | 295
3 | GUCGGGAUUACAUGAGGAUCACCCAUGUCAGAACGGGCAGUCAGAAGGUGCCAUUAGGGAGAGGGUAAGGAUAUGAUUUUUGGC | 11.3 | 9.92 |  | 
4 | CGCCCGUAAGGAUAUACAUGAGGAUCACCCAUGUCGGUAACCGAAGGGCGAUACCUUUGUAGAAGGUACUGCGU |  |  | 14.8 | 13.7
5 | CUUUUGUGAGGAUAUUGGUAGUAAAUGAAUAAAAUUAUUACCGAGAAGGCACAUGAGGAUCACCCAUGUUCCUC |  |  | 47.7 | 491
6 | AACAUGGUGCAGGAUAUCCAACAUAUCGCGAGAGGAGAAGGGUACACAUGAGGAUCACCCAUGUGUGGUCUGUU |  |  | 29.3 | 223
7 | AUCCCGAUAGCAGGAUAUUUCUGCAGUUGUGGUUAGGUCGCCCUACAUGAGGAUCACCCAUGUAGAGAGAAGGGCUGUGGUAAU |  |  | 6.71 | 6.83
8 | AAAACUGAAGGAUAUGCCAGGGUGAGAGCUGGUGACGUUUAACAUGAGGAUCACCCAUGUAGAAGGUCAAAACA |  |  | 15.3 | 17
9 | GCCAGAGCAGGAUAUUCAAUAAUCCACAUGAGGAUCACCCAUGUCUAGCGAAAGCUAGAGGGAGAAGGGCUCUGGC |  |  | 79.3 | 33.7
10 | UGGUCAUGAUCAGGAUAUUAACAUGGGCUACAUUAAGAAGGGAUAGUGAGAUGCGAACGGAGCGACAUGAGGAUCACCCAUGUA | 39.2 | 25.5 |  | 
11 | GGAUAGGACAGAGGAUAUACGUGCGAGAGAUACUAGCAAAAUUUCCUCACAUGAGGAUCACCCAUGUAGAAGGCUGUCCUAUCG |  |  | 162 | 195
12 | CACUCACAUGAGGAUCACCCAUGUCCUAGCAGGUCAGGAUAUAGCUCGGAUGCGUUCAGUCUAGAAGGGACACGUU | 156 | 111 |  | 
13 | ACAUGUCGUGAGAAGGACGGCGUGCAUAGCGCCGUAGGAUAUCAAGACAUGAGGAUCACCCAUGUACGCGUGUCCAGCCGUGCU |  |  | 65.2 | 342
14 | AGACAGUCAGGAUAUACAUGAGGAUCACCCAUGUUGAGAUGUGAAAGGGCAGGAAUAGGUAGAAGGGACGAGAG |  |  | 34.6 | 33.7
15 | AAUAACAGAGGAUAUACUGUUUUAUGUGUUUGUUGUUUUAAACAUGAGGAUCACCCAUGUAGAAGGCUGAAUGA |  |  | 26.5 | 25.2
16 | GGGCCCGGAGGAUAUACAUGAGGAUCACCCAUGUAUUUGGGCCCUAUUGGGCCCGGGUGUAGAAGGCCGGGUUU |  |  | 15.7 | 21.4
17 | GCUGUAAAUGAGAAGGCGAUCAUGAAACAUGAUCGAGGAUAUCAUGUUUACAUGAGGAUCACCCAUGUAUGGGUAUAUUGCAGC | 618 | 19.6 |  | 
18 | UUGUGGGAGCAGGAUAUCUUAUUUUGGUUUUGUGGAGAAGGGCUGACAUGAGGAUCACCCAUGUGGUCCUAGAU |  |  | 21.7 | 36.5

Row | Sequence | apparent Kd [1] [nM] | apparent Kd [2] [nM] | apparent Kd [3] [nM] | apparent Kd [4] [nM]
19 | ACAUGCAUAGCGAUAUGAUCGAGAGAUCAUGUCGCUAAAUUUAGAAGGACAUGAGGAUCACCCAUGUAGGAUAUGGGAGCAUGU | 49.5 | 10.8 |  | 
20 | AUGGACGCAGGAUAUACAUGAGGAUCACCCAUGUUAGGGUUGUGAGUAGGAAGGGAAGGUAGAAGGGCGAGAGU |  |  | 120 | 141
21 | CAGCGAAAGCUGAAUGUCGGAGCAGAGGAUAUUACAUGAGGAUCACCCAUGUAUGAACCAAAAUGUAAGAAGGCUGCUCCGACA |  |  | 844 | 20.4
22 | GGUACCAACACAGGAUAUGCAAUCCUUUGGGUUGCAGAAGGGUGAAAACAUGAGGAUCACCCAUGUGGUACCGGGCGUGAGCCC | 473 | 39.8 |  | 
23 | CUGGGUAAAAUGGGAGGUAGCUGGCAGGAUAUGACAUGAGGAUCACCCAUGUGGAGAUCUUGGGAUCAGAAGGGCCUGUGACCU |  |  | 205 | 119
24 | GUUUUGGUAGGAUAUACAUGAGGAUCACCCAUGUCCCACCCGUUACCUAUGACCAUAUGUAGAAGGACCAUUUG |  |  | 22.2 | 28.2
25 | UCAUAUAUACAAGGAUAUCAAUUAUUUAUACAUCCUACAUGAGGAUCACCCAUGUUUUUAUAUUUUGAGAAGGUGUAAUGUCUU | 21.1 | 27.5 |  | 
26 | UUUUAUGUCAAAGGAUAUAUAAAUAAAUUUAUAACAUGAGGAUCACCCAUGUACUUUAGUAUGAGGUAGAAGGUUGAUAAGAGA | 35.4 | 23.3 |  | 
27 | CCCAAACUUGGGUUUGGUGGUUCAUAGGAUAUGCUUGUACAUGAGGAUCACCCAUGUACUAUUGUGCAGAAGGGUGCAUGGCAA | 36.7 | 26.5 |  | 
28 | AGUAACAGAGGAUAUACUGUUUUAUGUGUUUGUUGUUUUAAACAUGAGGAUCACCCAUGUAGAAGGCUGAAUAA |  |  | 20.1 | 21.2
29 | GUGUACAGAGGAUAUACAUAAGCUAGGAAACUAGCAACCUCACAUGAGGAUCACCCAUGUAGAAGGCUGUACAC |  |  | 189 | 59.6
30 | UGUGGGAGUCAGAAGGAGUAUUCUACAUGAGGAUCACCCAUGUCUGGUGCUAGGAUAUGGGUCUGGGCGGACUAAGGUCUCGUA | 444 | 243 |  | 
31 | AUAGUUUUUGAGAAGGCAUUUCUUAAGUGAUCUUACUAGUACAUGAGGAUCACCCAUGUUUUGUAUGAGGAUAUCAGUAGGUUG |  |  | 33.9 | 31.7
32 | UCGGCGCGAGGAUAUACGUUUGCUUUUUUGUGUCGUUGCGUACAUGAGGAUCACCCAUGUAGAAGGCGCGCCGC |  |  | 17.5 | 83.6
33 | CACCGGCCCUAUAUGUUCUAGACAUGAGGAUCACCCAUGUAUAGAAGGGUCUUCGCGAAACGCAGACAGGAUAUGUACAGGAGU |  |  | 6.08 | 9.13
34 | GAAUAAUUGAUCCAAUAUAACAACAUGAGGAUCACCCAUGUGCAGGAUAUCGUGUGUGUUAUAUACGAGAAGGGCAAGAACUGU |  |  | 729 | 594
35 | GCAGAGCCUGACAUGAGGAUCACCCAUGUUAGAUUGUUAUGUCAGGAUAUUGUCUAGCAACUAGACAAGAAGGGAUGCUCUGCG | 341 | 27.8 |  | 
36 | UAUUAAUACGAAGGAUAUGGUUACAUGAGGAUCACCCAUGUAUGUAUAUUGAUCUAGUUUUUUAACCAGAAGGUCGUGAGUAAA |  |  | 30.6 | 48.6

From the EternaBench riboswitch data
